Results from ChEMBL document CHEMBL2062422, “Design, synthesis and biological evaluation of some novel thienopyrimidines and fused thienopyrimidines as anti-inflammatory agents” (Eur J Med Chem, 2012).

Columns and labels:
Rattus norvegicus [1] = assay: Antiinflammatory activity in albino rat sub-acute inflammatory model assessed as inhibition of formalin-induced paw edema at 10 mg/kg, po administered 1 hr post challenge for 7 consecutive days measured at day 8 of challenge; type: functional; details: in the assay text read “1 hr prior to challenge” for “1 hr post challenge”
Rattus norvegicus [2] = assay: Antiinflammatory activity in albino rat acute inflammatory model assessed as inhibition of formalin-induced paw edema at 10 mg/kg, po administered 1 hr prior to challenge measured after 4 hr
Rattus norvegicus [3] = assay: Antiinflammatory activity in albino rat acute inflammatory model assessed as inhibition of formalin-induced paw edema at 10 mg/kg, po administered 1 hr prior to challenge measured after 2 hr
Rattus norvegicus [4] = assay: Antiinflammatory activity in albino rat sub-acute inflammatory model assessed as inhibition of turpentine-induced granuloma pouch at 10 mg/kg, po administered 1 hr […] for 7 consecutive days measured at day 8 of challenge; type: functional
Rattus norvegicus [5] = assay: Antiinflammatory activity in albino rat sub-acute inflammatory model assessed as inhibition of formalin-induced paw edema at 10 mg/kg, po administered 1 hr prior to challenge for 7 consecutive days measured at day 1 of challenge
Rattus norvegicus [6] = assay: Antiinflammatory activity in albino rat acute inflammatory model assessed as inhibition of formalin-induced paw edema at 10 mg/kg, po administered 1 hr post challenge measured after 1 hr; type: functional; details: in the assay text read “administered 1 hr prior to challenge” for “administered 1 hr post challenge”
Method in brief: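 Rats were randomised into groups of five. Dosing was 10 mg/kg po, given 1 h before 2% formalin (0.1 mL) was injected subplantar into the left hind paw under light ether anaesthesia. […] Values are mean ± S.E., N = 5 rats.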

Rattus norvegicus [7] = assay: Antiinflammatory activity in albino rat sub-acute inflammatory model assessed as inhibition of formalin-induced paw edema at 10 mg/kg, po administered 1 hr prior to challenge for 7 consecutive days measured at day 8 of challenge
Rattus norvegicus [8] = assay: Acute toxicity in albino rat at 0.1 to 0.3 g/kg/, po measured after 24 hrs; details: in vivo
[9] = Ulcerogenic activity in po dosed albino rat measured after 24 hrs; type: toxicity, organism-based; details: in vivo
Method in brief: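 Male albino rats (180–200 g), five per group, fasted 12 h with water ad libitum. Compounds given orally as two equal doses at 0 and 12 h on three successive days, 300 mg/kg per day. Control received 1% gum acacia po. Rats killed 6 h after the last dose. Stomachs opened along the greater curvature, washed with cold saline and inspected under 3X magnification for hyperemia, hemorrhage, erosion or ulcer.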

Rattus norvegicus [10] = assay: Ulcerogenic activity in albino rat assessed as hyperemia at 300 mg/kg/day administered as equal doses at 0 and 12 hrs for three consecutive days measured at 6 hrs post last dose; type: toxicity, organism-based; details: in vivo
Method in brief: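 Male albino rats, 180–200 g, five per group, fasted 12 h with water ad libitum. Dosing was 300 mg/kg/day po, split into equal doses at 0 and 12 h, for 3 successive days. Controls received 1% gum acacia orally. Rats were killed with ether 6 h after the last dose. Stomachs were opened along the greater curvature, washed with cold saline and inspected under a 3X lens for hyperemia, hemorrhage, hemorrhagic erosion or ulcer.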

Rattus norvegicus [11] = assay: Antiinflammatory activity in albino rat acute inflammatory model assessed as inhibition of formalin-induced paw edema at 10 mg/kg, po administered 1 hr prior to challenge measured after 1 hr

SMILES: Cc1c(C(N)=O)sc2nc(S)n(Cc3ccccc3)c(=O)c12
- inhibition in vivo at 10 mg/kg (Rattus norvegicus [1]): 5%
- inhibition in vivo at 10 mg/kg (Rattus norvegicus [2]): 5%
- inhibition in vivo at 10 mg/kg (Rattus norvegicus [3]): 0%
- inhibition in vivo at 10 mg/kg (Rattus norvegicus [4]): 4.07%
- inhibition in vivo at 10 mg/kg (Rattus norvegicus [5]): 4%
- inhibition in vivo at 10 mg/kg (Rattus norvegicus [6]): 25%

SMILES: CSc1nc2sc(C(N)=O)c(C)c2c(=O)n1Cc1ccccc1
- inhibition in vivo at 10 mg/kg (Rattus norvegicus [7]): 21%
- inhibition in vivo at 10 mg/kg (Rattus norvegicus [2]): 38%
- inhibition in vivo at 10 mg/kg (Rattus norvegicus [3]): 43%
- inhibition in vivo at 10 mg/kg (Rattus norvegicus [4]): 11.3%
- inhibition in vivo at 10 mg/kg (Rattus norvegicus [5]): 17%
- inhibition in vivo at 10 mg/kg (Rattus norvegicus [6]): 44%

SMILES: Cc1c(C(N)=O)sc2nc(NN)n(Cc3ccccc3)c(=O)c12
- inhibition in vivo at 10 mg/kg (Rattus norvegicus [1]): 43%
- inhibition in vivo at 10 mg/kg (Rattus norvegicus [2]): 51%
- inhibition in vivo at 10 mg/kg (Rattus norvegicus [3]): 61%
- inhibition in vivo at 10 mg/kg (Rattus norvegicus [4]): 44.8%
- Activity (Rattus norvegicus [8]): Non-toxic
- inhibition in vivo at 10 mg/kg (Rattus norvegicus [5]): 43%
- inhibition in vivo at 10 mg/kg (Rattus norvegicus [6]): 69%
- LD50 at 24 h [9]: > 300 mg/kg
- Activity (Rattus norvegicus [10]): 10%

SMILES: Cc1c(C(N)=O)sc2nc(N/N=C/c3ccc(Br)cc3)n(Cc3ccccc3)c(=O)c12
- inhibition in vivo at 10 mg/kg (Rattus norvegicus [1]): 34%
- inhibition in vivo at 10 mg/kg (Rattus norvegicus [2]): 44%
- inhibition in vivo at 10 mg/kg (Rattus norvegicus [3]): 39%
- inhibition in vivo at 10 mg/kg (Rattus norvegicus [4]): 34.4%
- inhibition in vivo at 10 mg/kg (Rattus norvegicus [5]): 39%
- inhibition in vivo at 10 mg/kg (Rattus norvegicus [6]): 69%

SMILES: Cc1c(C(N)=O)sc2c1c(=O)n(Cc1ccccc1)c1nnc(-c3ccc(Br)cc3)n21
- inhibition in vivo at 10 mg/kg (Rattus norvegicus [11]): 31%
- inhibition in vivo at 10 mg/kg (Rattus norvegicus [1]): 30%
- inhibition in vivo at 10 mg/kg (Rattus norvegicus [2]): 41%
- inhibition in vivo at 10 mg/kg (Rattus norvegicus [3]): 39%
- inhibition in vivo at 10 mg/kg (Rattus norvegicus [4]): 41.2%
- inhibition in vivo at 10 mg/kg (Rattus norvegicus [5]): 37%

SMILES: CC(=O)N1N=C2N(Cc3ccccc3)C(=O)c3c(sc(C(N)=O)c3C)N2C1c1ccc(Br)cc1 (stereo not drawn)
- inhibition in vivo at 10 mg/kg (Rattus norvegicus [11]): 31%
- inhibition in vivo at 10 mg/kg (Rattus norvegicus [1]): 30%
- inhibition in vivo at 10 mg/kg (Rattus norvegicus [2]): 36%
- inhibition in vivo at 10 mg/kg (Rattus norvegicus [3]): 30%
- inhibition in vivo at 10 mg/kg (Rattus norvegicus [4]): 39.8%
- inhibition in vivo at 10 mg/kg (Rattus norvegicus [5]): 33%

SMILES: Cc1c(C(N)=O)sc2c1c(=O)n(Cc1ccccc1)c1n[nH]c(=S)n21
- inhibition in vivo at 10 mg/kg (Rattus norvegicus [1]): 34%
- inhibition in vivo at 10 mg/kg (Rattus norvegicus [2]): 51%
- inhibition in vivo at 10 mg/kg (Rattus norvegicus [3]): 56%
- inhibition in vivo at 10 mg/kg (Rattus norvegicus [4]): 23.1%
- Activity (Rattus norvegicus [8]): Non-toxic
- inhibition in vivo at 10 mg/kg (Rattus norvegicus [5]): 41%
- inhibition in vivo at 10 mg/kg (Rattus norvegicus [6]): 50%
- LD50 at 24 h [9]: > 300 mg/kg
- Activity (Rattus norvegicus [10]): 10%

SMILES: CCOC(=O)CSc1nnc2n(Cc3ccccc3)c(=O)c3c(C)c(C(N)=O)sc3n12
- inhibition in vivo at 10 mg/kg (Rattus norvegicus [1]): 36%
- inhibition in vivo at 10 mg/kg (Rattus norvegicus [2]): 49%
- inhibition in vivo at 10 mg/kg (Rattus norvegicus [3]): 61%
- inhibition in vivo at 10 mg/kg (Rattus norvegicus [4]): 41.2%
- Activity (Rattus norvegicus [8]): Non-toxic
- inhibition in vivo at 10 mg/kg (Rattus norvegicus [5]): 41%
- inhibition in vivo at 10 mg/kg (Rattus norvegicus [6]): 56%
- LD50 at 24 h [9]: > 300 mg/kg
- Activity (Rattus norvegicus [10]): 20%

SMILES: Cc1c(C(N)=O)sc2c1c(=O)n(Cc1ccccc1)c1nnc(-c3ccccc3Cl)n21
- inhibition in vivo at 10 mg/kg (Rattus norvegicus [1]): 30%
- inhibition in vivo at 10 mg/kg (Rattus norvegicus [2]): 49%
- inhibition in vivo at 10 mg/kg (Rattus norvegicus [3]): 43%
- inhibition in vivo at 10 mg/kg (Rattus norvegicus [4]): 35.7%
- inhibition in vivo at 10 mg/kg (Rattus norvegicus [5]): 33%
- inhibition in vivo at 10 mg/kg (Rattus norvegicus [6]): 37%
